# Source: ChEMBL document CHEMBL4765483 (J Med Chem, 2021)
# Tests used:
# [1] = target: Adenosine receptor A2a (Homo sapiens) (UniProt P29274); assay: Displacement of [3H]ZM2421385 from adenosine A2A receptor expressed in human HeLa cell membranes at 1 uM incubated for 30 mins by scintillation counting method; conditions: Cell membrane
# [2] = target: T1, Adenosine receptor A3 (Homo sapiens) (UniProt P0DMS8); assay: Displacement of [3H]NECA from adenosine A3 receptor expressed in human HeLa cell membranes at 1 uM incubated for 180 mins by scintillation counting method; conditions: Cell membrane
# T1 sequence (whole entry): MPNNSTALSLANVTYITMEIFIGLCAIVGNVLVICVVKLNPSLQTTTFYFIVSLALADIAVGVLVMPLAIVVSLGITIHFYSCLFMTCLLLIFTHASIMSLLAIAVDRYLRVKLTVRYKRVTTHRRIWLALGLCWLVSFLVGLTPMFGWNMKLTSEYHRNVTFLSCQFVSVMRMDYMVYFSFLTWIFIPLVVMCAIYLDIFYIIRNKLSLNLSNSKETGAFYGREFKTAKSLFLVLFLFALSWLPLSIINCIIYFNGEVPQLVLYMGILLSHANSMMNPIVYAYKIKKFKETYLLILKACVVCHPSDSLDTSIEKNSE
# How it was run: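 hA3AR in HeLa membranes (3 pmol/mg protein) with 10 nM [3H]NECA (KD 8.7 nM); nonspecific binding with 100 μM R-PIA; incubated 180 min at 25 °C, washed, filtered, radioactivity counted.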
# [3] = target: T2, Adenosine receptor A1 (Homo sapiens) (UniProt P30542); assay: Displacement of [3H]DPCPX from human adenosine A1 receptor expressed in CHO cell membranes at 1 uM incubated for 60 mins by scintillation counting method; conditions: Cell membrane
# T2 sequence (whole entry): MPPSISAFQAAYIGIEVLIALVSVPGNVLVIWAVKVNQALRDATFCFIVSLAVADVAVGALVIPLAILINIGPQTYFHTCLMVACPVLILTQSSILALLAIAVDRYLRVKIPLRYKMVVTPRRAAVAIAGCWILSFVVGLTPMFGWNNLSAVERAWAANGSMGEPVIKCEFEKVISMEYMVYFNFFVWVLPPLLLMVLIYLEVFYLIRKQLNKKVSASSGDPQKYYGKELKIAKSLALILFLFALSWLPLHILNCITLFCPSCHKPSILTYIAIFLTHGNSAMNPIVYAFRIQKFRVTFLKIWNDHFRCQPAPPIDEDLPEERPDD
# Adenosine receptor A2b = target: T3, Adenosine receptor A2b (Homo sapiens, UniProt P29275); assay: Displacement of [3H]DPCPX from human adenosine A2B receptor expressed in HEK293 cell membranes incubated for 30 mins by scintillation counting method; set-up: species or system Cell membrane
# T3 sequence (P29275 whole entry): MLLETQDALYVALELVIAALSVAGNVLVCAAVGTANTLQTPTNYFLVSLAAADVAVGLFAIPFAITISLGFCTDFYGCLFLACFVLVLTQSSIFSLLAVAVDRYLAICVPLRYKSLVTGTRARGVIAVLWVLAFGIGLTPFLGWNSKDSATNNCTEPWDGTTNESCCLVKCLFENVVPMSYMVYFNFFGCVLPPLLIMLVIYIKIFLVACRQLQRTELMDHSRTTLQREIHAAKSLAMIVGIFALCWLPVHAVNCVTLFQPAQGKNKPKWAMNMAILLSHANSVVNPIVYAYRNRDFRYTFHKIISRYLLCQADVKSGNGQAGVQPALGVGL
# [4] = target: T4, Adenosine receptor A2b (Homo sapiens) (UniProt P29275); assay: Displacement of [3H]DPCPX from human adenosine A2B receptor expressed in HEK293 cell membranes at 1 uM incubated for 30 mins by scintillation counting method; conditions: Cell membrane
# T4 sequence (whole entry): T3 sequence (P29275 whole entry)
# Sequence of Adenosine receptor A2a (Homo sapiens) (P29274 whole entry): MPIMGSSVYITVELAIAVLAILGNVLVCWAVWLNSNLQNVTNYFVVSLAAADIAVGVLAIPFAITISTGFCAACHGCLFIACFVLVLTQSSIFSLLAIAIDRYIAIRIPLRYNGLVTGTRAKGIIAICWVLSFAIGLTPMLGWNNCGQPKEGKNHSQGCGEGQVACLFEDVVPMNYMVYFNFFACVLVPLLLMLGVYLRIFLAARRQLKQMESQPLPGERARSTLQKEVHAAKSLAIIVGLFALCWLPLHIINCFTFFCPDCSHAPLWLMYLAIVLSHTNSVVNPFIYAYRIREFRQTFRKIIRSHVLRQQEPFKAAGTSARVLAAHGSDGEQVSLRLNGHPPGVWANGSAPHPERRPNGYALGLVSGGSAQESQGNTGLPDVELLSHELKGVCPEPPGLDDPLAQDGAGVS
inhibition [1] [%],inhibition [2] [%],inhibition [3] [%],Ki (Adenosine receptor A2b) [nM],inhibition ([4]; filed as antagonist) [%],inhibition [4] [%],Structure (SMILES)
9,6,10,11.1,,,CCOC(=O)C1=C(C)NC(=O)N[C@@H]1c1ccsc1
13,1,8,6.3,,,CC1=C(C(=O)OC(C)C)[C@@H](c2ccco2)NC(=S)N1
,,,3250,,,CCOC(=O)C1=C(C)N=C(S)NC1c1cccs1 (racemic)
37,21,56,1190,,,CC1=C(C(=O)OCC(C)C)C(c2ccsc2)NC(=O)N1 (racemic)
30,8,45,1920,,,CC1=C(C(=O)OCc2ccccc2)C(c2cccs2)NC(=O)N1 (racemic)
,,,315,,,CC1=C(C(=O)OC(C)C)C(c2ccsc2)NC(=S)N1 (racemic)
26,3,36,887,,,CC1=C(C(=O)OCc2ccccc2)C(c2ccco2)NC(=O)N1 (racemic)
30,32,43,1520,,,CCCOC(=O)C1=C(C)NC(=O)NC1c1cccs1 (racemic)
36,13,27,199,,,CC1=C(C(=O)OCC(C)C)C(c2ccco2)NC(=O)N1 (racemic)
24,1,41,6650,,,CC1=C(C(=O)OCc2ccccc2)C(c2ccoc2)NC(=O)N1 (racemic)
48,6,44,201,,,CCCOC(=O)C1=C(C)NC(=O)NC1c1ccsc1 (racemic)
45,11,50,1190,,,CCCOC(=O)C1=C(C)NC(=O)NC1c1ccoc1 (racemic)
12,11,25,2130,,,CC1=C(C(=O)OCC(C)C)C(c2cccs2)NC(=O)N1 (racemic)
9,2,11,4440,,,CC1=C(C(=O)OC(C)(C)C)C(c2ccoc2)NC(=O)N1 (racemic)
22,1,2,,40,,CC1=C(C(=O)NC(C)C)C(c2cccs2)NC(=O)N1 (racemic)
1,1,8,,,3,CC1=C(C(=O)NC(C)C)C(c2ccsc2)NC(=O)N1 (racemic)
20,1,9,,,1,CC1=C(C(=O)OC2CCCC2)C(c2cccs2)NC(=O)N1 (racemic)
5,4,1,,,1,CC1=C(C(=O)OC2CCCCC2)C(c2ccco2)NC(=O)N1 (racemic)
14,1,7,,,3,CC1=C(C(=O)OC2CCCCC2)C(c2cccs2)NC(=O)N1 (racemic)
3,1,15,,,4,CC1=C(C(=O)OC2CCCCC2)C(c2ccoc2)NC(=O)N1 (racemic)
2,1,8,,,4,CC1=C(C(=O)OC2CCCCC2)C(c2ccsc2)NC(=O)N1 (racemic)
2,1,5,,,22,CC1=C(C(=O)SC(C)C)C(c2ccco2)NC(=O)N1 (racemic)

inhibition [1] [%],inhibition [2] [%],inhibition [3] [%],Ki (Adenosine receptor A2b) [nM],inhibition ([4]; filed as antagonist) [%],inhibition [4] [%],Structure (SMILES)
1,1,1,,,1,CC1=C(C(=O)SC(C)C)C(c2cccs2)NC(=O)N1 (racemic)
2,1,24,,,14,CC1=C(C(=O)SC(C)C)C(c2ccsc2)NC(=O)N1 (racemic)
18,1,2,,,1,CC1=C(C(N)=O)C(c2ccsc2)NC(=O)N1 (racemic)
7,1,21,,45,,CC1=C(c2ncc(C)o2)C(c2cccs2)NC(=O)N1 (racemic)
2,7,5,,,7,CCC(C)OC(=O)C1=C(C)NC(=O)NC1c1cccs1 (racemic)
1,7,5,,,39,CCC(C)OC(=O)C1=C(C)NC(=O)NC1c1ccsc1 (racemic)
3,1,2,,,35,CCC(CC)OC(=O)C1=C(C)NC(=O)NC1c1ccco1 (racemic)
4,1,13,,,6,CCC(CC)OC(=O)C1=C(C)NC(=O)NC1c1cccs1 (racemic)
2,5,17,,,28,CCC(CC)OC(=O)C1=C(C)NC(=O)NC1c1ccoc1 (racemic)
1,6,22,,,26,CCC(CC)OC(=O)C1=C(C)NC(=O)NC1c1ccsc1 (racemic)
15,31,13,,,22,CCN(CC)C(=O)C1=C(C)NC(=O)NC1c1cccs1 (racemic)
9,35,11,,,11,CCN(CC)C(=O)C1=C(C)NC(=O)NC1c1ccsc1 (racemic)
17,1,3,,,1,CCNC(=O)C1=C(C)NC(=O)NC1c1ccsc1 (racemic)
4,4,3,,,2,CCOP(=O)(OCC)C1=C(C)NC(=O)NC1c1ccco1 (racemic)
5,5,2,,,7,CCOP(=O)(OCC)C1=C(C)NC(=O)NC1c1cccs1 (racemic)
8,2,1,,,3,CCOP(=O)(OCC)C1=C(C)NC(=O)NC1c1ccoc1 (racemic)
3,1,4,,,1,CCOP(=O)(OCC)C1=C(C)NC(=O)NC1c1ccsc1 (racemic)
2,14,6,,,29,CCSC(=O)C1=C(C)NC(=O)NC1c1ccco1 (racemic)
8,1,6,,,1,CCSC(=O)C1=C(C)NC(=O)NC1c1cccs1 (racemic)
1,1,3,,,1,CCSC(=O)C1=C(C)NC(=O)NC1c1ccoc1 (racemic)
1,2,11,,,17,CCSC(=O)C1=C(C)NC(=O)NC1c1ccsc1 (racemic)
